Reference: ChEMBL document CHEMBL2146445, “Discovery of BIIB042, a Potent, Selective, and Orally Bioavailable γ-Secretase Modulator” (ACS Med Chem Lett, 2011)
Active and inactive are the calls of the source. No cut-off for these calls is given here.

Assays:
[1] = Modulation of gamma-secretase
[2] = Ratio of tarenflurbil EC50 to compound EC50 for gamma-secretase
[3] = Thermodynamic solubility of the compound; type: physicochemical; settings: read-out: Therm_solubility
Method in brief: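 Thermodynamic solubility measured on the crystalline HCl salt.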

[4] = Plasma clearance in rat at 1 mg/kg, iv; type: ADME, organism-based; design: dose 1 mg/kg, route intravenous
Method in brief: (§1)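 Single dose to rats, dogs and cynomolgus monkeys. IV at 1 mg/kg in EtOH:PEG400:water (10:40:50), 1 mL/kg. Oral at 10 mg/kg as crystalline HCl salt suspension in 0.5% CMC, 0.2% Tween80, 5 mL/kg. Plasma sampled over 0–24 h. Values are mean ± SD, n = 3.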

[5] = Plasma clearance in dog at 1 mg/kg, iv; type: ADME, organism-based, Canis lupus familiaris; design: dose 1 mg/kg, route intravenous; method in brief: as §1
[6] = Plasma clearance in cynomolgus monkey at 1 mg/kg, iv; type: ADME, organism-based, Macaca fascicularis; design: dose 1 mg/kg, route intravenous; method in brief: as §1
[7] = Volume of distribution at steady state in rat at 1 mg/kg, iv; type: ADME, organism-based; design: dose 1 mg/kg, route intravenous; settings: in vivo, read-out: Vdss; method in brief: as §1
[8] = Volume of distribution at steady state in dog at 1 mg/kg, iv; type: ADME, organism-based, Canis lupus familiaris; design: dose 1 mg/kg, route intravenous; settings: in vivo, read-out: Vdss; method in brief: as §1
[9] = Volume of distribution at steady state in cynomolgus monkey at 1 mg/kg, iv; type: ADME, organism-based, Macaca fascicularis; design: dose 1 mg/kg, route intravenous; settings: in vivo, read-out: Vdss; method in brief: as §1
[10] = Half life in rat at 1 mg/kg, iv; type: ADME, organism-based; design: dose 1 mg/kg, route intravenous; settings: in vivo
Method in brief: (§2)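 Single-dose PK in rats, dogs and cynomolgus monkeys. The compound was given iv at 1 mg/kg in EtOH:PEG400:water (10:40:50) at 1 mL/kg. […] Values are mean ± SD, n = 3.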

[11] = Half life in dog at 1 mg/kg, iv; type: ADME, organism-based, Canis lupus familiaris; design: dose 1 mg/kg, route intravenous; settings: in vivo; method in brief: as §2
[12] = Half life in cynomolgus monkey at 1 mg/kg, iv; type: ADME, organism-based, Macaca fascicularis; design: dose 1 mg/kg, route intravenous; settings: in vivo; method in brief: as §2
[13] = Half life in rat at 10 mg/kg, po; type: ADME, organism-based; design: dose 10 mg/kg, route oral; settings: in vivo
Method in brief: (§3)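 Single oral dose of 10 mg/kg given to rats, dogs or cynomolgus monkeys. The crystalline HCl salt was suspended in 0.5% CMC with 0.2% Tween80 and dosed at 5 mL/kg. […] Parameters are reported as mean ± SD, n = 3.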

[14] = Half life in dog at 10 mg/kg, po; type: ADME, organism-based, Canis lupus familiaris; design: dose 10 mg/kg, route oral; settings: in vivo; method in brief: as §3
[15] = Half life in cynomolgus monkey at 10 mg/kg, po; type: ADME, organism-based, Macaca fascicularis; design: dose 10 mg/kg, route oral; settings: in vivo; method in brief: as §3
[16] = AUC (0 to 24 hrs) in rat at 1 mg/kg, iv; type: ADME, organism-based; design: time < 24 hr, dose 1 mg/kg, route intravenous; settings: plasma; method in brief: as §2
[17] = AUC (0 to 24 hrs) in dog at 1 mg/kg, iv; type: ADME, organism-based, Canis lupus familiaris; design: time < 24 hr, dose 1 mg/kg, route intravenous; settings: plasma; method in brief: as §2
[18] = AUC (0 to 24 hrs) in cynomolgus monkey at 1 mg/kg, iv; type: ADME, organism-based, Macaca fascicularis; design: time < 24 hr, dose 1 mg/kg, route intravenous; settings: plasma; method in brief: as §2
[19] = AUC (0 to 24 hrs) in rat at 10 mg/kg, po; type: ADME, organism-based; design: time < 24 hr, dose 10 mg/kg, route oral; settings: plasma
[20] = AUC (0 to 24 hrs) in dog at 10 mg/kg, po; type: ADME, organism-based, Canis lupus familiaris; design: time < 24 hr, dose 10 mg/kg, route oral; settings: plasma
[21] = AUC (0 to 24 hrs) in cynomolgus monkey at 10 mg/kg, po; type: ADME, organism-based, Macaca fascicularis; design: time < 24 hr, dose 10 mg/kg, route oral; settings: plasma
[22] = Cmax in rat at 10 mg/kg, po; type: ADME, organism-based; design: dose 10 mg/kg, route oral; settings: in vivo; method in brief: as §3
[23] = Cmax in dog at 10 mg/kg, po; type: ADME, organism-based, Canis lupus familiaris; design: dose 10 mg/kg, route oral; settings: in vivo; method in brief: as §3
[24] = Cmax in cynomolgus monkey at 10 mg/kg, po; type: ADME, organism-based, Macaca fascicularis; design: dose 10 mg/kg, route oral; settings: in vivo; method in brief: as §3
[25] = Tmax in rat at 10 mg/kg, po; type: ADME, organism-based; design: dose 10 mg/kg, route oral; settings: in vivo; method in brief: as §1
[26] = Tmax in dog at 10 mg/kg, po; type: ADME, organism-based, Canis lupus familiaris; design: dose 10 mg/kg, route oral; settings: in vivo; method in brief: as §1
[27] = Tmax in cynomolgus monkey at 10 mg/kg, po; type: ADME, organism-based, Macaca fascicularis; design: dose 10 mg/kg, route oral; settings: in vivo; method in brief: as §1
[28] = Oral bioavailability in rat at 10 mg/kg; type: ADME, organism-based; settings: in vivo; method in brief: as §1
[29] = Oral bioavailability in dog at 10 mg/kg; type: ADME, organism-based, Canis lupus familiaris; settings: in vivo; method in brief: as §1
[30] = Oral bioavailability in cynomolgus monkey at 10 mg/kg; type: ADME, organism-based, Macaca fascicularis; settings: in vivo; method in brief: as §1
[31] = test system: Brain; experiment: Drug uptake in CF1 mouse brain at 10 mg/kg, po; type: ADME, organism-based; design: dose 10 mg/kg, route oral; settings: in vivo, read-out: Drug uptake
Method in brief: (§4)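 Wild-type CF-1 mice received a single oral dose as a solution in ethanol:propylene glycol:10% solutol (1:1:8). Animals were sacrificed 4 h after dosing. Brain and plasma were collected for drug concentration and Aβ levels. Aβ change was expressed relative to vehicle-treated controls.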

[32] = test system: Plasma; experiment: Plasma concentration in CF1 mouse at 10 mg/kg, po; type: ADME, organism-based; design: dose 10 mg/kg, route oral; settings: in vivo
Method in brief: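 Wild-type (CF-1) mice given compound orally as a solution in ethanol:propylene glycol:10% solutol (1:1:8). Animals sacrificed 4 h post-dose; brain and plasma collected for drug exposure and Aβ levels.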

[33] = Modulation of gamma-secretase in CHO cells overexpressing APP V717 mutant assessed as reduction in amyloid beta42 level after 17 hrs by ELISA; type: cell-based; settings: Cricetulus griseus
Method in brief: (§5)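 CHO cells overexpressing APP V717F; Aβ42, Aβ40 and Aβ38 quantified together in each well by multiplex Aβ ELISA. EC50 is the mean of at least two determinations.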

[34] = Modulation of gamma-secretase in CHO cells overexpressing APP V717 mutant assessed as increase in amyloid beta38 level after 17 hrs by ELISA; type: cell-based; settings: Cricetulus griseus; method in brief: as §5
[35] = test system: CHO; experiment: Modulation of gamma-secretase in CHO cells overexpressing APP V717 mutant assessed as effect on amyloid beta40 level after 17 hrs by ELISA; type: cell-based; settings: Cricetulus griseus; method in brief: as §5
[36] = biological target: Voltage-gated inwardly rectifying potassium channel KCNH2 (Homo sapiens, UniProt Q12809); experiment: Inhibition of human ERG by patch clamp assay
Chain of Voltage-gated inwardly rectifying potassium channel KCNH2 (Q12809 whole entry): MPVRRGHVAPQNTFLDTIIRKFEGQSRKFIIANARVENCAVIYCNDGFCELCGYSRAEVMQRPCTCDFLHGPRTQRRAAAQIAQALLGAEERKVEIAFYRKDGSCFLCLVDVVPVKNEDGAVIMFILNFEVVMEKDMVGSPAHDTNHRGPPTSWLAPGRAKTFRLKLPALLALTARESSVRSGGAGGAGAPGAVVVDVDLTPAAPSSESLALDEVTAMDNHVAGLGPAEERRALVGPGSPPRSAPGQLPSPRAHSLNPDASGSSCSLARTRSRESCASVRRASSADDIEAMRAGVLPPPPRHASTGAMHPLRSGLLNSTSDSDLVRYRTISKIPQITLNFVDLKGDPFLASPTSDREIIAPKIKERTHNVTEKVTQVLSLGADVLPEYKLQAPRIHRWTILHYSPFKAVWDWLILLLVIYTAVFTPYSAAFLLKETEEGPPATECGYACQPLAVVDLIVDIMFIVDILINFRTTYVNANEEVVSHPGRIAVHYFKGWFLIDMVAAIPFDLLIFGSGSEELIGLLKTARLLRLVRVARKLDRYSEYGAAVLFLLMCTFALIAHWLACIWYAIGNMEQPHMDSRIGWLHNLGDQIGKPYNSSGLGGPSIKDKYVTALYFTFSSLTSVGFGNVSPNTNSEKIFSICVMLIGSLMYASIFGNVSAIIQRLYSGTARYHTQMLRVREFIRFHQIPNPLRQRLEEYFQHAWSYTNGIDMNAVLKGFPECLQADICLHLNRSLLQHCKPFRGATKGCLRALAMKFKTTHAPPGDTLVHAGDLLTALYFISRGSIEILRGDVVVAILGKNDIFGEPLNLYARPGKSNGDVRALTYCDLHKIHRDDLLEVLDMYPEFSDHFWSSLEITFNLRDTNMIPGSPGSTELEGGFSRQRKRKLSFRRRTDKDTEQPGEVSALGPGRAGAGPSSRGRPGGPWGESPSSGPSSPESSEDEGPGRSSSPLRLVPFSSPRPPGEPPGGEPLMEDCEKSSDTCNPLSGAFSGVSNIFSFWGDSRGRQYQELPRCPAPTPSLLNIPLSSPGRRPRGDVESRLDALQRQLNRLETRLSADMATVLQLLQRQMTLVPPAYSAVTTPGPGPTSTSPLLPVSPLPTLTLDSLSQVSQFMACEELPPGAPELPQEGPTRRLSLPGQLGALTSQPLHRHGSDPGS
Method in brief: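 hERG was tested in an automated FastPatch patch-clamp assay, giving an EC50 readout.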

[37] = test system: Mus musculus; experiment: Antialzheimer activity in CF1 mouse assessed as reduction in amyloid beta 42 level in brain at 10 mg/kg, po; type: functional; design: scale not given: the % may be the effect or the level left; method in brief: as §4

SMILES: O=C(O)C1(c2ccc(-c3ccc(Cl)c(Cl)c3)c(F)c2)CC1
- EC50 [1]: 40 µM
- Ratio EC50 [2]: 7

SMILES: CC1CCN([C@H](c2ccc(F)cc2)c2ccc([C@@H](C)C(=O)O)cc2-c2ccc(C(F)(F)F)cc2)CC1.Cl
- solubility thermodynamic [3]: 20 µg/mL
- clearance [4]: 1.5 mL/min/kg
- clearance [5]: 14 mL/min/kg
- clearance [6]: 3.7 mL/min/kg
- Vd [7]: 0.8 L/kg
- Vd [8]: 0.9 L/kg
- Vd [9]: 1.7 L/kg
- half-life [10]: 7.2 h
- half-life [11]: 1.3 h
- half-life [12]: 11.2 h
- half-life [13]: 6.6 h
- half-life [14]: 2.3 h
- half-life [15]: 25 h
- AUC(0-t) at 24 h [16]: 10400 ng·h/mL
- AUC(0-t) at 24 h [17]: 1200 ng·h/mL
- AUC(0-t) at 24 h [18]: 4700 ng·h/mL
- AUC(0-t) at 24 h [19]: 49700 ng·h/mL
- AUC(0-t) at 24 h [20]: 5200 ng·h/mL
- AUC(0-t) at 24 h [21]: 48000 ng·h/mL
- Cmax [22]: 6000 ng/mL
- Cmax [23]: 1400 ng/mL
- Cmax [24]: 5900 ng/mL
- Tmax [25]: 1.7 h
- Tmax [26]: 1.3 h
- Tmax [27]: 2 h
- bioavailability [28]: 47%
- bioavailability [29]: 44%
- bioavailability [30]: 106%

SMILES: CC1CCN([C@@H](c2ccc(F)cc2)c2ccc([C@H](C)C(=O)O)cc2-c2ccc(C(F)(F)F)cc2)CC1
- concentration [31]: 6.6 µM
- concentration [32]: 7.4 µM
- EC50 [33]: 0.15 µM
- EC50 [34]: 0.11 µM
- Activity [35]: inactive
- EC50 [36]: 4.6 µM
- Activity [37]: 38%
